According to paper PMC7175782 (Bioconjugate chemistry, 2018):

Test system: TAR RNA
Assay: Direct binding of ligands to TAR by ESI-MS under nondenaturing conditions
Design: species or system HIV-1
Settings: 1 μM TAR, 10 μM ligand (1:10), 150 mM ammonium acetate
How it was run: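 Nondenaturing ESI-MS of HIV-1 TAR RNA (1 μM) mixed with test compound (10 μM, 1:10 molar ratio) in 150 mM ammonium acetate. Species assigned from monoisotopic masses. Free and bound RNA were quantified from relative abundances, expressed as percentages and compared to assess binding.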

| SMILES | binding stoichiometry of TAR complexes (ligand:TAR) |
| --- | --- |
| CC(NC(=O)C(N)CCCN)C(=O)Nc1ccc2c(c1)C(=O)c1ccc(NC(=O)C(C)NC(=O)C(N)CCCN)cc1C2=O.O=C(O)C(F)(F)F.O=C(O)C(F)(F)F.O=C(O)C(F)(F)F.O=C(O)C(F)(F)F [D-4g, N,N ′-(1,1′-(9,10-Dioxo-9,10-dihydroanthracene-2,6-diyl)-bis(azanediyl)bis(1-oxo-propane-2,1-diyl))bis(2,5-diaminopentanamide)-tetra-trifluoroacetate] | up to 3 equiv of ligand |
| C[C@H](NC(=O)C(N)CCCCN)C(=O)Nc1ccc2c(c1)C(=O)c1ccc(NC(=O)[C@H](C)NC(=O)C(N)CCCCN)cc1C2=O.O=C(O)C(F)(F)F.O=C(O)C(F)(F)F.O=C(O)C(F)(F)F.O=C(O)C(F)(F)F (stereo partly drawn) [D-4h, N,N′-(2S,2′S)-1,1′-(9,10-Dioxo-9,10-dihydro-anthracene-2,6-diyl)bis(azanediyl)-bis(1-oxopropane-2,1-diyl)bis(2,6-diaminohexanamide)-tetra-trifluoroacetate] | up to 4 equiv of ligand |
